# Most compounds without a hit are left out; they make up all but 1.6% or so of the library.
# TLR9-MyD88 inh = inhibitors of human TLR9-MyD88 binding | 0.21% of 340,000 active | inhibition, % at 4.98 µM | Q9NR96+Q99836 | CHO BLA complementation TLR9-MyD88, CCF4 FRET ratio;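 active means inhibition above the mean over all tested compounds plus 3 SD, cut at about 21% in these data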;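 further: 0% = DMSO only wells and 100% = clavulanate BLA inhibitor control wells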
# SR-BI uptake up = SR-BI HDL lipid transfer activation; CHO ldlA[mSR-BI] cells, DiI-HDL uptake fluorescence, 3 h; 100 = double the neutral-control signal; activation, % at 12.5 µM; 0.096% of 320,000 active;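 active means mean replicate activation of at least 60% and every replicate at or above 60%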;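 further: 0% = median plate neutral-control signal and 100% = twice that signal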
#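 Material: SR-BI-overexpressing, LDLR-lacking CHO cells | Dosing: Single compound concentration, delivered by pin transfer | Probe or stimulus: Labelled HDL, 10 µg/mL | Signal: Bottom-read cell fluorescence after medium removal, ex 550/em 595 nm | Schedule: 3 h, 37 °C | Evaluation: HDL uptake via cellular fluorescence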
# TLR4-MyD88 BLA = TLR4-MyD88 interaction inhibition in cells. O00206+Q99836. HeLa CL3-4 TLR4/MyD88 BLA complementation, FRET ratio. inhibition, % at 8.4 µM. 0.18% of 200,000 active. AID 861; in the data active means inhibition above about 25%;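 further: 0% = vehicle and 100% = reference inhibitor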
# Lipid droplet = hepatic lipid droplet formation modulation | 0.4% of 240,000 active | inhibition, % at 6.5 µM | AID 1656 | AML12 mouse hepatocytes, oleate lipid droplets, BODIPY imaging;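 active means lipid droplet intensity inhibited by at least 50%, with more than 500 cells counted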
#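 Assay system: AML12 mouse liver cells | Compound: 6.5 µM single-point dosing | Schedule: Overnight exposure | Technique: Fluorescence imaging, 20x objective, two fields per well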
# SR-BI DiI inh = inhibitors of mouse SR-BI mediated HDL lipid uptake; Q61009; ldlA[mSR-BI] CHO cells, DiI-HDL uptake fluorescence, 3 h; inhibition, % at 12.5 µM; 0.96% of 320,000 active;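 active means mean replicate inhibition of at least 70% and a set share of replicates each scoring 70 or more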;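 further: 0% = median of neutral control wells and 100% = median of positive control wells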
# NOD2-RIPK2 inh = inhibitors of human NOD2-RIPK2 interaction. O43353. CHO BLA complementation NOD2-RIPK2, CCF4 ratio. inhibition, % at 4.98 µM. 0.38% of 360,000 active. AID 624267; in the data active means inhibition above about 21%;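 further: 0% = vehicle only and 100% = reference blocker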
# * = called active by the depositor; . = no result shown.
SMILES,TLR9-MyD88 inh,SR-BI uptake up,TLR4-MyD88 BLA,Lipid droplet,SR-BI DiI inh,NOD2-RIPK2 inh
COc1cc(NC(=S)NC(=O)c2ccc(C)cc2C)ccc1NC(=O)c1cccs1,1,-32,-13,0,32,-11
CC(C)c1ccc(-c2nc(N3CCOCC3)[nH]c(=O)c2C#N)cc1,-4,-15,-5,1,15,-1
CCN(CC)Cc1nc2c(c(=O)[nH]1)C(CC)(CC)Cc1ccccc1-2,-10,-15,.,-3,15,-14
O=C(N/N=C/c1coc2ccccc2c1=O)c1cn(-c2ccccc2)nc1-c1ccccc1,-10,24,-2,-1,-24,3
COc1ccc(OC)c(/C=N\NC(=O)c2ccc(-c3ccccc3)cc2)c1,-5,.,.,-5,78*,-7
Cc1nc2ccccc2c(=O)n1NC(=O)Cc1ccccc1,.,.,14,.,.,.
COC(=O)C(=Cc1ccc(-c2ccsc2C(=O)OC)o1)C(=O)OC,-7,-24,.,2,24,9
CCOC(=O)C1=C(O)/C(=C/c2cc(OC)c(O)c(OC)c2)SC1=Nc1ccc(OC)cc1,0,-86,12,-1,86*,8
C=CCNc1nc(Cl)nc(Nc2ccc([N+](=O)[O-])cc2)n1,1,0,18,6,0,-6
Cc1cc(Oc2ccc(=O)n(C)n2)nc(Oc2ccc(=O)n(C)n2)n1,-7,82*,3,0,-82,-6
O=C1C2CC=CCC2C(=O)N1c1n[nH]c(CCc2ccccc2)n1 (stereo unspecified),8,14,-7,-2,-14,15
C=CCn1c(SCC(=O)NC2CCCC2)nnc1-c1cccnc1,7,.,.,18,-10,-4
CCOc1ccc(C(C)=O)cc1CSc1nnc(-c2ccoc2C)n1N,13,.,4,.,71*,-10
O=C(C[C@@H]1C/C=C\CCCC(=O)OC[C@@H]2CCCN2C1=O)NCCO,-1,2,.,.,-2,0
COc1ccccc1C1NC(=O)CS1 (stereo unspecified),7,28,-22,.,-28,-6
Cc1cc(Nc2nc3ccccc3nc2Cl)n(-c2ccc([N+](=O)[O-])cc2)n1,-1,-79,4,-10,79*,2
Cc1cccc(C(=O)NNC(=O)C23CC4CC(CC(C4)C2)C3)c1O,-1,-100,.,5,100*,0
O=C(NCCc1ccccc1C(F)(F)F)c1cc(COc2ccccc2)on1,0,.,.,.,.,-7
CS(=O)(=O)c1ccc2nc(NC(=O)c3ccc(N4C(=O)CCC4=O)cc3)sc2c1,.,.,.,1,.,.
O=C(CSc1nnc(COc2ccc(Cl)cc2)o1)N1CCCC1,8,21,.,-2,-21,-4
CCOC(=O)c1sc2nc(SC)nc(-c3ccc(Cl)cc3)c2c1N,1,-87,3,.,87*,-6
CC(=O)c1sc(NC(=O)c2cc(-c3ccccc3)nn2-c2ccccc2)nc1C,-10,-80,-4,5,80*,-4
CC1CCCC(C)N1C(=O)COc1ccc(C(=O)Nc2ccccc2N2CCOCC2)cc1 (stereo unspecified),-9,-82,-1,7,82*,-3
Cc1cccc(Nc2nc3c(c(=O)n(C)c(=O)n3C)n2Cc2ccccc2)c1,-4,20,6,-16,-20,-14
O=C(c1ccccc1)N1N=C(c2ccccc2)CC1c1ccccc1O (stereo unspecified),1,16,1,-13,-16,3
SMILES,TLR9-MyD88 inh,SR-BI uptake up,TLR4-MyD88 BLA,Lipid droplet,SR-BI DiI inh,NOD2-RIPK2 inh
COc1cccc(C2(O)CC(C(F)(F)F)=NN2C(=O)c2ccccn2)c1 (stereo unspecified),-9,6,2,-21,-6,5
O=C(NNC(=O)c1cc(-c2ccncc2)nc2ccccc12)c1ccccc1O,2,-94,.,.,94*,0
COc1cc(/C=C/CNC[C@H]2O[C@@H](n3ccc(=O)[nH]c3=O)[C@H](O)[C@@H]2O)ccc1O,4,12,.,.,-12,1
CC1=C(C(=O)N2CCOCC2)CC(CC(=O)NCCCCc2ccccc2)C(=O)N1Cc1ccc(C(C)(C)C)cc1 (stereo unspecified),2,.,.,.,.,-8
COc1ccc(OC)c(/C=C/C(=O)Nc2cccc(S(=O)(=O)N3CCCC3)c2)c1,9,-87,4,4,87*,-5
Cc1cccc(NC(=O)c2ccc(N3CCCCC3)c([N+](=O)[O-])c2)n1,-7,-77,15,.,77*,-2
CCOc1ccc(NC(=O)CS(=O)CC(=O)NC2CCCc3ccccc32)cc1 (stereo unspecified),-8,-74,-2,.,74*,8
COC(=O)c1ccc(COc2ccc(F)cc2)o1,-1,43,.,61*,-43,1
CCOc1ccccc1NC(=O)c1ccccc1-c1ccccc1,-7,-26,.,-14,26,9
COc1ccc(Br)cc1/C=N/NC(=O)c1cc(OC)c(OC)c(OC)c1,-1,-75,3,-3,75*,6
COc1cc2c(cc1OC)C(COc1cccc(C(F)(F)F)c1)NCC2 (stereo unspecified),-2,11,.,-6,-11,10
COc1ccccc1/C=C/C(=O)NCc1cccnc1,-3,14,8,-18,-14,-26
C/C(=N\NC(=O)c1c(Cl)cnn1C)c1cccc(NC(=O)c2ccc(C)cc2)c1,-2,-85,.,9,85*,-9
O=C(Cc1ccc(NC(=O)C2CCCN(C(=O)C3CCCCC3)C2)cc1)Nc1cccc(C(=O)N2CCCC2)c1 (stereo unspecified),-8,-58,.,.,58,-3
CC(=O)Cc1nsc(NC(=O)c2cc(-c3cccc(C(F)(F)F)c3)oc2C)n1,4,-31,-2,0,31,5
O=C1CC2(CCN(C(=O)c3cccc(F)c3)CC2)Oc2ccccc21,-11,15,.,.,-15,0
COc1cc(/C=C(\C#N)c2nc3ccc(C)cc3[nH]2)c([N+](=O)[O-])cc1OC,5,-48,-2,.,48,7
COc1cc(NC(=O)c2cc(-c3ccccc3)nc3c2cnn3C(C)C)cc(OC)c1OC,2,-60,.,.,60,-5
COCCNC(=S)Nc1cc2oc3ccccc3c2cc1OC,-9,-93,.,8,93*,-6
Cc1cccc(NC(=S)NNC(=O)Cc2ccccc2)c1,3,211*,-5,16,-211,-2
CCCCN(C)c1c(C)nc2ccc(C(=O)NCCOc3ccc(OC)cc3)cn12,.,.,.,.,.,6
COc1ccc(C(OC(=O)c2ccco2)C(=O)NC2CCCCC2)cc1OC (stereo unspecified),5,336*,-5,.,-336,-10
CCOC(=O)C1(CCc2ccccc2)CCN(C(=O)C2CCOCC2)CC1,-4,-80,-1,-5,80*,4
